The source of these data is article PMC10760106 (bioRxiv, 2023).

Series [1] concerns HiBiT F3 in ARPE-19 cells. Kind of series: non-HTS extracellular/intracellular HiBiT F3 assay. The following applies: for HiBiT F3 secretion (extracellular) / intracellular HiBiT F3 levels: dose-responsive, ARPE-19. It counts as cell-based, human. The essentials:
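HiBiT F3 ARPE-19 cells were plated at 200,000 cells/mL, and test compound in medium was added the next day. Treatment lasted 72 h or 1 week, with medium and compound renewed after 96 h for 1-week wells. For intracellular signal, cells were washed in HBSS and lysed 5 min with shaking in lytic buffer containing LgBiT (1:100) and substrate (1:50). Luminescence was read on 40 μL of lysate.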
In general terms: The HiBiT peptide binds its large partner to form an active luciferase.

Series [2] concerns HiBiT F3 ARPE-19 cells (fibulin-3 production). Kind of series: HTS whole-well HiBiT F3 assay. It counts as cell-based, human. The conditions noted are these: 0.2 nM – 50 μM, 24 h. The method, boiled down: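 Genome-edited heterogeneous ARPE-19 cells (2xFLAG-VS-HiBiT inserted after Ser16 of F3) were seeded at ~5,000 cells/well in 384-well plates and grown 24 h at 37°C. Medium was exchanged, and test compound in 0.1% DMSO was applied for 24 h. Plates were cooled 20 min at RT, then received a lytic buffer master mix with LgBiT (1:100) and lytic substrate (1:50). After 5 min shaking, whole-well luminescence was read.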

Series [3] relates to HiBiT F3 ARPE-19 cells. Nature of the series: Cell Titer Glo 2.0 viability counter screen. It counts as cell-based, human. The following applies: 1.66 and 5 μM, 48 h. A general note: ATP-based viability assays read luminescence as a measure of living cells.
For series [4], the system named is TCF-dependent Wnt signaling in HiBiT F3 ARPE-19 cells. Nature of the series: 7xTCF reporter. It counts as cell-based, human. The following applies: 1 μM, one week, 7TFP cells.
The test system of series [5] is HiBiT WT F3 and HiBiT R345W F3 ARPE-19 cells. Kind of series: extracellular HiBiT assay on transwells, WT and R345W F3. Type of series: cell-based, human. The conditions noted are these: 1 μM, 1 week, serum-free. The essentials: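 Cells carried HiBiT-tagged WT or R345W F3 in ARPE-19, with R345W made by knock-in in clonal cells. They were seeded on polyester transwells (~100,000/well for 12-well, ~30,000/well for 24-well) and switched to serum-free medium the next day, with changes every 3–4 days. After 1 week, cells were treated 1 week with 1 μM test compound or 0.1% DMSO in serum-free medium. Apical and basal media were then assayed for extracellular HiBiT luminescence.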

Series [6] deals with HiBiT mouse F3 in NIH-3T3 cells. Nature of the series: HiBiT F3 assay in NIH-3T3 fibroblasts. It counts as cell-based. The following applies: NIH-3T3 mouse cells, 72 h.
Series [7] concerns BLamD in R345W+/+ knockin mice. Nature of the series: basal laminar deposit. Type of series: in vivo, mouse. The conditions noted are these: treated mice (30/720 FOV), 25 mg/kg i.p., 1 mo; untreated 14.205%.
Series [8] relates to transcriptome of HiBiT F3 ARPE-19 cells. Nature of the series: bulk RNAseq. It counts as cell-based, human. The following applies: 1 μM, 1 week. The essentials: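 The next day, 1 μM test compound or DMSO (1:1000) was added, with a media change at 96 h. Total RNA was extracted 7 days after treatment start and stored at −80°C. PCR-amplified libraries were bead-purified and quality-checked on a Bioanalyzer before sequencing.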

The conditions of series [9]: preclinical neurological disorder studies; ref [61]; cited from earlier work.
For series [10], the system named is HiBiT F5 in ARPE-19 cells. Nature of the series: HiBiT fibulin-5. Type of series: cell-based, human.
Series [11] relates to HiBiT F3 in primary human dermal fibroblasts. Nature of the series: HiBiT F3 assay in primary dermal fibroblasts. Type of series: cell-based. The conditions noted are these: 72 h, dose-responsive.
The test system of series [12] is MMP2. Kind of series: MMP2 zymography. It counts as cell-based, human. The conditions noted are these: 1 μM, 1 week, HiBiT WT F3 and R345W F3 cells. The method, boiled down:
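HiBiT WT or R345W F3 ARPE-19 cells were grown on polyester transwells in serum-free medium for 1 week, then treated 1 week with 1 μM test compound or 0.1% DMSO. Apical and basal media went in non-reducing SDS buffer onto 10% gelatin gels (140 V, 90 min). Gels were renatured 30 min at RT, developed 30 min at RT, then overnight at 37°C in fresh developing buffer. Coomassie R-250 staining and densitometry followed.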

Series [13] can be described thus: CHIR PK experiment with LC-MS/MS. Type of series: in vivo, mouse. The method, boiled down: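 C57BL/6J mice (three per time point, at least one male and one female) received 25 mg/kg i.p. of test compound. It was given as 5 mg/mL in 2% DMSO/5.7% Captisol in PBS. Tissues were collected at 0, 30, 180, 360, 960 and 1440 min under isoflurane, and retina and liver were homogenized in PBS. […] Eye level was estimated from a vitreous volume of ~4.4 μL.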

Series [14] concerns secreted proteome of HiBiT ARPE-19 cells. Kind of series: secreted proteome visualization and mass spectrometry. It counts as cell-based, human.
The subject of series [15] is ARPE-19 cells. Nature of the series: lactate dehydrogenase. Type of series: cell-based, human. The method, boiled down:
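Test compound was applied to ARPE-19 cells for 72 h or 1 week. Media were spun at 1,000 RPM for 5 min. In technical triplicate, 50 μL of cleared medium was mixed with an equal volume of LDH reaction buffer for 30 min at 37°C. DMSO-treated medium served as control, and lysis buffer-treated cells served as positive control.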

Where [16] appears, read: both, C57BL/6J, mouse, eye, ip, 25 mg/kg.
The mark [17] stands for this setting: both, C57BL/6J, mouse, liver, ip, 25 mg/kg.
Setting [18] is: both, C57BL/6J, mouse, plasma, ip, 25 mg/kg.
Setting [19] is: both, C57BL/6J, mouse, retina, ip, 25 mg/kg.

As for 6-bromoindirubin-3-oxime [BIO], in series [1] (72 h), the “HiBiT F3 secretion (extracellular)” value is reported as “significantly reduced” and the “intracellular HiBiT F3 levels” value is reported as “significantly reduced”.

As to `CN1CCN(S(=O)(=O)c2ccc(-c3cnc(N)c(C(=O)Nc4cccnc4)n3)cc2)CC1` [AZD2858], the “dose-response confirmation of HiBiT F3 reduction” value in series [2] is on record as “demonstrated dose-responsiveness”. The cytotoxicity profile entry in series [3] is given as “favorable cytotoxicity profiles”.

Regarding `Cc1c[nH]c(-c2cnc(NCCNc3ccc(C#N)cn3)nc2-c2ccc(Cl)cc2Cl)n1` [CHIR99021], the “TCF activation (FLuc)” value in [4] was “without triggering TCF activation”. The “apically and basally secreted HiBiT WT F3 and HiBiT R345W F3” value in series [5] is “significantly reduced”. In addition, the F3 production result in series [6] is “reduced F3 production”. The “FOVs containing deposits (BLamDs)” value in [7] amounted to 4.167%. Further, in [8], the “PEDF (SERPINF1) in proteomics and RNAseq datasets” value was “significantly upregulated”; the “transcripts of TYR and TYRP1” value is reported as “significantly upregulated”. Moreover, the blood-brain barrier crossing entry in series [9] is given as “can cross the blood-brain barrier”. Further, the “secreted F5” value in [10] (72 h, all concentrations used) is recorded as “dose-responsive reduction”. For the same compound, the F5 secretion entry in series [10] (week-long treatment, only at 1 and 10 μM) is reported as “significantly reduced”. In [11], the “intracellular HiBiT F3” value is “significantly reduced” and the “secreted HiBiT F3” value is “significantly reduced”. In [12], the “reduction of MMP2 levels in apical media” value is 16-17% and the “reduction of MMP2 levels in basal media” value was 29-31%. Besides, the “estimated peak concentration of CHIR in the eye” value in series [13] (after 30 min, 25 mg/kg i.p., based on vitreous volume ~4.4 μL) is listed as ~ 1.3 μM. In [13] (setting [16]), this compound gave a concentration at 3 h of around 1100 nM, a concentration at 6 h of 364 nM and a concentration at 24 h of 151 nM. Moreover, in series [13] (setting [17]), the Cmax turned out to be 33300 ng/g, the Tmax was 0.5 h, the concentration at 30 min amounted to 33300 ng/g and the concentration at 180 min came out at 4680 ng/g. For the same compound, in [13] (setting [17]), the concentration at 360 min turned out to be 1160 ng/g, the concentration at 960 min was 6.1 ng/g, the concentration at 1440 min stood at 5.2 ng/g and the half-life came to 2 h. In addition, the MRT in series [13] (both, C57BL/6J, mouse, liver, ip, 25 mg/kg, MRT, 25 mpk IP) is 1.57 h. Further, in [13] (setting [18]), the AUC(0-t) is 15500 ng·h/mL, the CL/F was determined as 27 mL/min/kg, the Cmax came to 9250 ng/mL and the Tmax is 0.5 h. For the same compound, in series [13] (setting [18]), the concentration at 30 min was 9250 ng/mL, the concentration at 180 min was determined as 490 ng/mL, the concentration at 360 min stood at 41 ng/mL and the concentration at 960 min was 0.3 ng/mL. For the same compound, in series [13] (setting [18]), the concentration at 1440 min was determined as 0.4 ng/mL and the half-life turned out to be 1.97 h. In series [13] (both, C57BL/6J, mouse, plasma, ip, 25 mg/kg, MRT, 25 mpk IP), this compound had an MRT of 0.817 h. In series [13] (setting [19]), the Cmax came to 527 ng/g, the Tmax was 0.5 h, the concentration at 30 min came to 527 ng/g and the concentration at 180 min came out at 434 ng/g. Besides, in [13] (setting [19]), the concentration at 360 min was 148 ng/g, the concentration at 960 min turned out to be 41 ng/g, the concentration at 1440 min turned out to be 61 ng/g and the half-life is 6.75 h. This compound also showed an MRT in series [13] (both, C57BL/6J, mouse, retina, ip, 25 mg/kg, MRT, 25 mpk IP) of 6.05 h. Also, the AUClast in series [13] (liver, 25 mpk IP, mouse) is 4,231,688 ± 272,680 min*ng/g. Further, in [13] (plasma, 25 mpk IP, mouse), the Vz_F amounted to 4.586 L/kg. The AUClast in series [13] (retina, 25 mpk IP, mouse) was 213,348 ± 17,725 min*ng/g. The same compound returned an MRT in series [13] (retina, 25 mpk IP, mouse, 25 mg/kg) of 6.03 h. The “total protein secretion (SDS-PAGE of concentrated media)” value in series [14] (10 μM) is given as “clear increase”. The “banding pattern or intensity of secreted protein” value in [14] (0.1 or 1 μM) was “relatively little detectable change”. In addition, in series [15] (72 h), the “toxicity by LDH release” value is “non-toxic”. For the same compound, in [15] (prolonged low level, one week), the “cell death by LDH release” value is “does not increase cell death”. Also, the “reduction of F3 secretion” value in series [1] (1 μM, one week) came to 49.9 ± 7.0%. Further, in series [1] (10 μM, 72 h), the “reduction of HiBiT F3 secretion” value is recorded as “up to 76%”. Moreover, in [1] (72 h), the “HiBiT F3 secretion (extracellular)” value is “significantly reduced” and the “intracellular HiBiT F3 levels” value is listed as “significantly reduced”.

Regarding `Cc1cnc(-c2cnc(NCCNc3ccc(C#N)cn3)nc2-c2ccc(Cl)cc2Cl)[nH]1.Cl.Cl.Cl` [CHIR trihydrochloride], the Tmax in series [13] (liver, 25 mpk IP, mouse) came out at 0.5 h; in series [13] (plasma, 25 mpk IP, mouse) it was 0.5 h; in series [13] (retina, 25 mpk IP, mouse), 0.5 h.

With `[Cl-].[Li+]` [LiCl, lithium chloride], in series [1] (72 h), the “HiBiT F3 secretion (extracellular)” value is listed as “significantly reduced” and the “intracellular HiBiT F3 levels” value is listed as “significantly reduced”.

The Cmax is the maximum level reached in the sampled fluid or tissue. The Tmax is the time from dosing to the highest level. The term half-life denotes how long it takes for the measured level to halve. Higher therefore signals slow decline. Usually MRT stands for the average time that molecules of a dose stay in the body. What is called AUC(0-t) is exposure summed from dosing to a finite time, without extrapolation to infinity. Higher therefore signals high exposure. As usually defined, the CL/F is clearance divided by bioavailability, as obtained after extravascular dosing.
